Published values pooled from the literature.
Compare with care: the assays were run in different laboratories.
Target: Dual specificity mitogen-activated protein kinase kinase 2 (MAP2K2, Homo sapiens, UniProt P36507)

| Structure (SMILES) | assay | conditions | endpoint | result |
| --- | --- | --- | --- | --- |
| CN1CCN(C(=O)c2ccc(NC(=O)Nc3ccc(N(C)c4ccnc(Nc5ccc(CS(C)(=O)=O)cc5)n4)cc3)cc2)CC1 | binding, competition with immobilised ligand | 1 µM | remaining binding | 40% |
| CCCCC(=O)Nc1ccc(-c2ccc3ncn(CCC)c(=O)c3c2)cn1 | binding, competition with immobilised ligand | 0.5 µM | remaining binding | 68% |
| COc1ccc2[nH]c3c4[nH]c5ccc(OC)cc5c4c4c(c3c2c1)C(=O)NC4=O | binding, competition with immobilised ligand | 1 µM | remaining binding | 59% |
| C#Cc1cc(-c2cc(Nc3nc(N[C@@H](C)c4ccc(F)cn4)ncc3Cl)n[nH]2)ccc1C=O | enzyme activity, inhibitor | 0.2 µM | inhibition | 20.9% |
| CO[C@@H]1[C@H](N(C)C(=O)c2ccccc2)C[C@H]2O[C@]1(C)n1c3ccccc3c3c4c(c5c6ccccc6n2c5c31)C(=O)NC4 | enzyme activity, inhibitor | 1 µM | inhibition | 20% |
| Cc1cc(O)c(-c2ccc([C@@H](C)CN(C)C)cc2)c2c1[nH]c(=O)c1sccc12 | enzyme activity, inhibitor | 0.1 µM | inhibition | 24.2% |
| COc1ccc2oc(-c3ccc4nc(N)oc4c3)c/c(=N\c3ccccc3NC(=O)CCN)c2c1 | binding | 1 µM | remaining binding | 106% |
| C=CC(=O)N1CCC([C@@H]2CCNc3c(C(N)=O)c(-c4ccc(Oc5ccccc5)cc4)nn32)CC1 | enzyme activity, inhibitor | 1 µM | inhibition | 99% |
| N#Cc1ccc(NC(=O)Nc2ccccc2)cc1 | cell-free assay, competition with immobilised ligand | 25 µM | remaining binding | 64% |
| CC(C)S(=O)(=O)c1ccc2nccc(Nc3ccc4sc(C5CCCC5)nc4c3)c2c1 | enzyme activity, inhibitor | 1 µM | activity vs control | 98% |
